High-throughput results from PubChem BioAssay.
Rows were chosen to be rich in hits. Some 9.8% of all compounds tested hit in one or more screens of this group.
WT yeast gro inh: growth inhibition of WT yeast, mitochondrial fusion screen. mitochondrial fusion phenotypic screen, WT strain. inhibition, % at 10 µM. 2.1% of 190,000 active. AID 1362; in the data active means inhibition above about 58%; tested in S. cerevisiae
m-calpain inh: blocks pig calpain II enzyme activity; purified calpain II, fluorogenic peptide substrate, 30 min; inhibition, % at 16 µM; 0.37% of 220,000 active; AID 1236;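 active means inhibition above about 50%, limit read from the data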
PMI act satM6P: PMI (human) activation, high substrate. AID 1216. coupled PMI enzyme assay, resazurin fluorescence, 20 min; stronger effect = higher value; 1 = untreated enzyme, 0 = substrate-free blank. P34949. activation factor at 20 µM. 0.34% of 190,000 active;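 active means activation factor of 2 or more at 20 µM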
Target sequence (P34949 whole entry, looked up): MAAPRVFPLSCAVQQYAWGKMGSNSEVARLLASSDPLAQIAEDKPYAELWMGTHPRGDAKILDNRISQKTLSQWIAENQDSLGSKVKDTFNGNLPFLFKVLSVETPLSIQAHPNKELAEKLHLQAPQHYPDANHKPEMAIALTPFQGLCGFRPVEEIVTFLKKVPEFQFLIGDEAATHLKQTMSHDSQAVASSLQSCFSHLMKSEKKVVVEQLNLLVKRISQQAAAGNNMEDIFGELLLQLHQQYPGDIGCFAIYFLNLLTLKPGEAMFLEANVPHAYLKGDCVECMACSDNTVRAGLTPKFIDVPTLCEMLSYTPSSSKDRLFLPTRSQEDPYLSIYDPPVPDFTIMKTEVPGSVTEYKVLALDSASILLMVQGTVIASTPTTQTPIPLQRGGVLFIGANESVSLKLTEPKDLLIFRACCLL
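Test system: human phosphomannose isomerase with PGI, G6PDH, diaphorase coupling enzymes / Doses: 20 µM compound, 1% DMSO / Times: enzyme reaction with compound 20 min at room temperature / Measured by: Diaphorase-driven resazurin-to-resorufin fluorescence, excitation 544, emission 590 nm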
L major viab: Leishmania major promastigote growth inhibition; 9% of 200,000 active; Leishmania major promastigotes, resazurin fluorescence viability; inhibition, % at 10 µM; in the data active means inhibition above about 50%;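 further: promastigotes grown with compound for 44 hours at 28 °C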
Rad51 HR inh: Rad51 (human) homologous recombination inhibition. Q06609. hRad51 DNA strand exchange, fluorescence dequenching. inhibition, % at 10 µM. 0.085% of 200,000 active. AID 1385;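 active means inhibition above 40% at the single screening dose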;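 further: 0% = DMSO control wells and 100% = blanks with heterologous ssDNA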
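Material: human Rad51–ssDNA filaments; Probe or stimulus: labelled 47-mer dsDNA for strand exchange; Doses: single 10 µM dose; Incubation: 37 °C 15-min filament assembly, 30-min compound preincubation, 15-min exchange; Technique: FRET fluorescence dequenching, excitation 485 nm, emission 520 nm; Measure: Fluorescence-based percent inhibition, control- and blank-normalised; Benchmarks: plate control and blank wells.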
PMI act: activators of human phosphomannose isomerase; 0.005% of 190,000 active; purified human PMI, coupled resazurin fluorescence, 20 min; stronger effect = higher value; 1 = vehicle control, 0 substrate-free wells; P34949; activation factor at 20 µM;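 active means activation factor of 2 or more at 20 µM, relative to plate controls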
* marks the source's active call; other numbers are inactive results; i = inactive; . = no result given; ! = a repeat was not active.

SMILES	WT yeast gro inh	m-calpain inh	PMI act satM6P	L major viab	Rad51 HR inh	PMI act
COc1ccc(OCC(=O)NC(=S)Nc2ccccc2F)cc1	12.8	-12.4	1	42.5	1.7	1
Oc1ccc(CNc2ccccc2)c2cccnc12	35.2	23.6	0.3	65.7*	-3.8	0.5
COc1ccc(/C=N/N2C(=N)SCC2=O)cc1	.	3.8	.	.	9.4	.
Cn1nc(-c2ccc(N3CCCCC3)c(NC(=O)c3ccco3)c2)c2ccccc2c1=O	39.9	-67.6	0.8	56.0*	0.2	0.9
C=CCN(c1ccccc1OC)S(=O)(=O)c1ccc(Cl)c(C(=O)Nc2ccc(N3CCOCC3)cc2)c1	2.1	-81.2	0.8	18.7	.	0.9
CCOC(=O)c1oc2ccc(Cl)cc2c1NC(C)=O	-1.1	13.8	1	-3.6	-16.1	1.1
Cc1cc(NC(=O)CSc2nc3ccsc3c(=O)n2CCCC(=O)NCCc2ccccc2)no1	-0.4	50.3*	1.1	5.7	-9.3	1
CC(=O)Nc1cccc(OCCCNC(=O)C2CCC2)c1	.	22.1	.	.	15.0	.
COc1ccc(/C=C(/CC(=O)NCc2ccc(Cl)cc2)c2nc3ccccc3s2)cc1	22.3	-139.8	1	30.3	-4.0	0.9
CCCCNS(=O)(=O)c1ccc2nc(SCC(=O)Nc3cccc(F)c3)[nH]c2c1	6.4	25.7	1	-2.6	.	1
NS(=O)(=O)c1cccc(NC(=O)COC(=O)C2CCCCC2)c1	-13.6	-2.7	1.1	-4.3	3.8	1.1
O=[N+]([O-])c1ccc(/C=N/N/C(=N/c2ccccn2)c2ccccn2)cc1	-2.5	8.6	1.1	-0.2	2.9	1.1
COc1ccc(C2CC(=O)C=C(NCc3ccc4c(c3)OCO4)C2)cc1 (centres undefined)	.	3.5	.	.	-5.7	.
CCN1/C(=C/c2ccc3cc(C)ccc3[n+]2CC)Sc2cc(C)ccc21	74.7	17.3	0.8	100.5*	-183.8	0.8
COc1cccc(CN2CCC(C(=O)N3CCN(c4ccccc4F)CC3)CC2)c1	-6.4	-12.2	1.1	89.1*	.	1.1
COc1ccc2c(c1)CCCC21SC(NC(C)=O)=NN1C(C)=O (centres undefined)	-14.9	28.2	1	3.5	-6.0	1
O=C(NC1CCc2ccccc21)C1CCN(S(=O)(=O)c2ccc(Cl)cc2)CC1 (centres undefined)	5.2	3.4	0.9	41.1	2.8	0.8
CCOC(CNc1c([N+](=O)[O-])c(=O)n(C)c(=O)n1C)OCC	-21.8	-1.2	1.1	-7.6	3.5	1.1
CCOC(=O)c1c(C)nc2c(c1-c1ccccc1)C(=O)c1ccccc1-2	8.8	6.4	1.3	1.2	-7.2	1.2
N#CCC(=O)N/N=C/c1cc([N+](=O)[O-])ccc1N1CCOCC1	9.8	29.4	0.9	-7.6	-2.5	1
Cc1ccc(-c2onc3ccc(C4OCCO4)cc23)cc1	-12.2	-13.4	1	2.2	24.7	1
CSc1ccc(/C=C/C(=O)NC(=O)c2ccccc2O)cc1	42.4	-45.9	0.9	-6.6	5.5	0.9
O=S(=O)(Nc1cccc(-c2nc3cccnc3s2)c1)c1ccc2c(c1)OCCO2	67.7*	-41.1	0.7	7.6	11.3	0.8
CCCNC(=O)CN(C)S(=O)(=O)c1ccc(F)cc1	-25.8	-11.0	1.1	63.8*	-6.5	1.1
O=C(NC1CCCCCC1)c1ccc(CN2CCOCC2)cc1	12.2	-11.4	0.9	59.3*	.	1
SMILES	WT yeast gro inh	m-calpain inh	PMI act satM6P	L major viab	Rad51 HR inh	PMI act
CSC(=O)NC(=O)NC(=O)c1ccc([N+](=O)[O-])cc1	.	-21.8	.	.	7.5	.
CCC1CC(/C(C)=N/NC(N)=O)OC1=O (centres undefined)	-5.6	1.2	1.1	-3.7	6.6	1.1
CCCCCCn1ccc(=N)cc1	-0.6	10.2	0.9	2.1	1.6	0.9
CC1(C)CC2CC(C)(CN2S(=O)(=O)c2ccc(C(=O)Nc3cc(S(=O)(=O)N4CCOCC4)ccc3Cl)cc2)C1 (centres undefined)	7.3	-61.5	0.8	98.8*	8.0	1
Cc1ccc(C(OC(=O)c2ccco2)C(=O)NCc2cccs2)cc1 (centres undefined)	-2.5	0.1	0.9	55.9*	-1.3	1
Cc1cccc(CS(=O)(=O)Cc2ccc(C(=O)NCc3ccco3)o2)c1	-19.3	-11.5	1.1	79.7*	.	1.1
COc1ccc(/C=N/n2c(N)nc3ccccc32)cc1OC	2.8	29.1	0.9	29.8	4.6	1
CC(=O)N1CCN(CC(=O)Nc2c(Cl)ccc(C)c2Cl)CC1	-9.9	-28.8	1	-0.8	14.2	1
CN1CCN(CCCN2c3ccccc3Sc3ccc(C(F)(F)F)cc32)CC1	92.6*!	-5.3	1.2	85.5*	-4.5	1.2
C=CCOc1ccc(/C=C/C(=O)Nc2ccc(C(=O)NC)cc2)cc1	-8.8	-163.0	1.2	-9.5	.	1.1
O=C(Nc1cccc(C(F)(F)F)c1)c1cccnc1NCCc1ccccc1	86.9*	26.3	1	21.4	-4.3	0.9
N/N=C(\Cc1cscn1)c1ccc(O)cc1O	.	11.0	.	.	2.0	.
O=C(O)CC(NC(=O)Cc1ccc(Cl)cc1)c1ccco1 (centres undefined)	0.8	-10.2	0.9	-3.7	.	1
Cc1cc(C)nc(Sc2ncnc(N)c2[N+](=O)[O-])n1	2.6	19.0	1	57.9*	-6.2	1
Cc1ccc(NC(=S)N2CCC(c3ccccc3)C2)c(Cl)c1 (centres undefined)	41.9	15.1	1	13.4	.	1
CCN1CCN(CCNC(=O)c2ccc(/C=C3/Sc4ccccc4N(Cc4ccccc4C)C3=O)cc2)CC1	77.3*	-156.8	1	100.2*	21.2	1.1
CC(=O)N(C)Cc1ccc(C(=O)CCl)cc1	7.6	0.4	1.2	100.5*	-3.9	1.3
O=C(/C=C\c1ccc2c(c1)OCO2)Nc1nnc(SCC(=O)OCc2ccccc2)s1	-4.9	-30.8	1	91.7*	-0.1	1
CCCCN(CC)Cc1ccc(CNC(=S)Nc2cccc(F)c2)o1	11.1	-5.9	0.6	77.9*	.	0.9
O=C(COC(=O)C1CCCN1C(=O)C12CC3CC(CC(C3)C1)C2)c1ccc(Br)cc1 (centres undefined)	8.5	7.2	1.2	-4.1	-3.4	1.1
COc1cc(C)c(S(=O)(=O)Nc2ccccc2F)cc1C	0.8	12.8	1	9.9	-6.7	0.8
CC(OC(=O)c1ccccc1NS(=O)(=O)c1cccc(N)c1)C(=O)N(C)Cc1ccccc1 (centres undefined)	-1.4	22.0	0.9	81.5*	7.0	0.8
